# Measurements published in ChEMBL document CHEMBL3739392, “Development of highly potent phosphodiesterase 10A (PDE10A) inhibitors: Synthesis and in vitro evaluation of 1,8-dipyridinyl- and 1-pyridinyl-substituted imidazo[1,5-a]quinoxalines” (Eur J Med Chem, 2016).
# Experiments:
# [1] = target: cGMP-inhibited 3',5'-cyclic phosphodiesterase 3A (Homo sapiens, UniProt Q14432); experiment: Inhibition of human PDE3A using [3H]cAMP as substrate after 30 mins by scintillation proximity assay
# [2] = Inhibition of bovine PDE6 using [3H]cAMP as substrate after 30 mins by scintillation proximity assay; design: species or system Bos taurus
# [3] = target: 3',5'-cyclic-AMP phosphodiesterase 7B (Homo sapiens, UniProt Q9NP56); experiment: Inhibition of human PDE7B using [3H]cAMP as substrate after 30 mins by scintillation proximity assay
# Chain of 3',5'-cyclic-AMP phosphodiesterase 7B (Q9NP56 whole entry): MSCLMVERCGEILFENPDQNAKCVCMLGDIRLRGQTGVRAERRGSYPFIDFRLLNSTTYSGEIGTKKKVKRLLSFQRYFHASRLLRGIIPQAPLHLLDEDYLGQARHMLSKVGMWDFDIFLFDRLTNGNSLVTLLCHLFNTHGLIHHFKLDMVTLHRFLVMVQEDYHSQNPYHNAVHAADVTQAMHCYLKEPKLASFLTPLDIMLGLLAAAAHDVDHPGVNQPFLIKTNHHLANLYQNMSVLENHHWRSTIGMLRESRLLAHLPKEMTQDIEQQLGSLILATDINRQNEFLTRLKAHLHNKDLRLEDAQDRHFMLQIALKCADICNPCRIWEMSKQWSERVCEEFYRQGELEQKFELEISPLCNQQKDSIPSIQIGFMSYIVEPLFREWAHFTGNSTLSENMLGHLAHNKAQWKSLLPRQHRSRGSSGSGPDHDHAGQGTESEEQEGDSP
# [4] = target: High affinity cGMP-specific 3',5'-cyclic phosphodiesterase 9A (Homo sapiens, UniProt O76083); experiment: Inhibition of human PDE9A using [3H]cAMP as substrate after 30 mins by scintillation proximity assay
# [5] = target: High affinity cAMP-specific and IBMX-insensitive 3',5'-cyclic phosphodiesterase 8A (Homo sapiens, UniProt O60658); experiment: Inhibition of human PDE8A using [3H]cAMP as substrate after 30 mins by scintillation proximity assay
# [6] = target: cAMP and cAMP-inhibited cGMP 3',5'-cyclic phosphodiesterase 10A (Homo sapiens, UniProt Q9Y233); experiment: Inhibition of human recombinant PDE10A1 expressed in baculovirus infected insect SF21 cells using [3H]cAMP as substrate after 30 mins by scintillation proximity assay
# Procedure, shortened: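 Cytosolic PDE10A1 from Sf21 lysate (sonication in Tris-HCl/EDTA/sucrose pH 7.4, 48000 g supernatant, stored -70°C). Assay in 50 mM Tris-HCl/5 mM MgCl2 with 0.1 µM [3H]cAMP, started by substrate, 37°C for 30 min; stopped with Ysi-SPA beads, settled 1 h, scintillation counting. Enzyme amount optimized per preparation; no-enzyme blank for non-specific activity; IC50 by two-parameter Hill model.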
# [7] = target: Dual 3',5'-cyclic-AMP and -GMP phosphodiesterase 11A (Homo sapiens, UniProt Q9HCR9); experiment: Inhibition of human PDE11A using [3H]cAMP as substrate after 30 mins by scintillation proximity assay
# Chain of Dual 3',5'-cyclic-AMP and -GMP phosphodiesterase 11A (Q9HCR9 whole entry): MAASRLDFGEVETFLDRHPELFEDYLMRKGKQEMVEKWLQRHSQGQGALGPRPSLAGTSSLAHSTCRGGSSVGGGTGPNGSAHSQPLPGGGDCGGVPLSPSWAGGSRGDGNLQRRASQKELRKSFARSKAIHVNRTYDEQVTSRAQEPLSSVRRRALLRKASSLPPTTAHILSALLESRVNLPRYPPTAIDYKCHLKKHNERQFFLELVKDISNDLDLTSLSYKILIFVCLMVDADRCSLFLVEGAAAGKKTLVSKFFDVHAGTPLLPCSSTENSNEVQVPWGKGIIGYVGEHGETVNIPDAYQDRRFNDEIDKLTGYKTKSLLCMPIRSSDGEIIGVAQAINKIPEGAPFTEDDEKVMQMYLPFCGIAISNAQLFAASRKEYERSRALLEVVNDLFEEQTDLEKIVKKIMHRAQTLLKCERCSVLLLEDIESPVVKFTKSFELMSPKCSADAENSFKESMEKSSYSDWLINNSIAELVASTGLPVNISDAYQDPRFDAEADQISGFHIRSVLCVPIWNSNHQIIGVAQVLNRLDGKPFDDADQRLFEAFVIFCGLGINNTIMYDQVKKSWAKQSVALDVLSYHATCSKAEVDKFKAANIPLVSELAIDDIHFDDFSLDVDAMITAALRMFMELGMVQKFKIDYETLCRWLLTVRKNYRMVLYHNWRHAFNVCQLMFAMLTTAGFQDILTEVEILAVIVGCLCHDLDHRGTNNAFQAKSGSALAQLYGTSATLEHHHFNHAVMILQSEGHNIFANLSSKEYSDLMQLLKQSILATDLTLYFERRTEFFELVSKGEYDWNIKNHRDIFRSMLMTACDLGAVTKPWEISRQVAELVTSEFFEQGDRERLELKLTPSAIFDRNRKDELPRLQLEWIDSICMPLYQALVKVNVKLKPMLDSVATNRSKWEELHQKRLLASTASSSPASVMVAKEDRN
# [8] = target: Dual specificity calcium/calmodulin-dependent 3',5'-cyclic nucleotide phosphodiesterase 1B (Homo sapiens, UniProt Q01064); experiment: Inhibition of human PDE1B using [3H]cAMP as substrate after 30 mins by scintillation proximity assay
# Chain of Dual specificity calcium/calmodulin-dependent 3',5'-cyclic nucleotide phosphodiesterase 1B (Q01064 whole entry): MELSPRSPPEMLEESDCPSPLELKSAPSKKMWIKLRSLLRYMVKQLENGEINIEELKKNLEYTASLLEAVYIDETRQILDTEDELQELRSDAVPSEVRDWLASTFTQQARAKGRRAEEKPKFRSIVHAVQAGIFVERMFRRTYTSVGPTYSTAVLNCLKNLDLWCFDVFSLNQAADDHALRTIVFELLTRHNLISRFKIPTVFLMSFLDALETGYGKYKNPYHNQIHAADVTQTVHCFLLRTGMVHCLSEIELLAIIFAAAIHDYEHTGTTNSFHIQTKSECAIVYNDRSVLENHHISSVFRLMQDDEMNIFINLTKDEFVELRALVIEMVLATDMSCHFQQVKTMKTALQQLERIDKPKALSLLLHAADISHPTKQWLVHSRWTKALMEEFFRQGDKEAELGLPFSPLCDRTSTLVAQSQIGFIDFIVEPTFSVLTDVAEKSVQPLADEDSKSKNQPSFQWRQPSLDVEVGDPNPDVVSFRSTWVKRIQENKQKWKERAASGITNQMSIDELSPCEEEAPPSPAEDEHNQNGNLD
# [9] = target: cGMP-dependent 3',5'-cyclic phosphodiesterase (Homo sapiens, UniProt O00408); experiment: Inhibition of cGMP activated human recombinant PDE2A using [3H]cAMP as substrate after 30 mins by scintillation proximity assay
# Chain of cGMP-dependent 3',5'-cyclic phosphodiesterase (O00408 whole entry): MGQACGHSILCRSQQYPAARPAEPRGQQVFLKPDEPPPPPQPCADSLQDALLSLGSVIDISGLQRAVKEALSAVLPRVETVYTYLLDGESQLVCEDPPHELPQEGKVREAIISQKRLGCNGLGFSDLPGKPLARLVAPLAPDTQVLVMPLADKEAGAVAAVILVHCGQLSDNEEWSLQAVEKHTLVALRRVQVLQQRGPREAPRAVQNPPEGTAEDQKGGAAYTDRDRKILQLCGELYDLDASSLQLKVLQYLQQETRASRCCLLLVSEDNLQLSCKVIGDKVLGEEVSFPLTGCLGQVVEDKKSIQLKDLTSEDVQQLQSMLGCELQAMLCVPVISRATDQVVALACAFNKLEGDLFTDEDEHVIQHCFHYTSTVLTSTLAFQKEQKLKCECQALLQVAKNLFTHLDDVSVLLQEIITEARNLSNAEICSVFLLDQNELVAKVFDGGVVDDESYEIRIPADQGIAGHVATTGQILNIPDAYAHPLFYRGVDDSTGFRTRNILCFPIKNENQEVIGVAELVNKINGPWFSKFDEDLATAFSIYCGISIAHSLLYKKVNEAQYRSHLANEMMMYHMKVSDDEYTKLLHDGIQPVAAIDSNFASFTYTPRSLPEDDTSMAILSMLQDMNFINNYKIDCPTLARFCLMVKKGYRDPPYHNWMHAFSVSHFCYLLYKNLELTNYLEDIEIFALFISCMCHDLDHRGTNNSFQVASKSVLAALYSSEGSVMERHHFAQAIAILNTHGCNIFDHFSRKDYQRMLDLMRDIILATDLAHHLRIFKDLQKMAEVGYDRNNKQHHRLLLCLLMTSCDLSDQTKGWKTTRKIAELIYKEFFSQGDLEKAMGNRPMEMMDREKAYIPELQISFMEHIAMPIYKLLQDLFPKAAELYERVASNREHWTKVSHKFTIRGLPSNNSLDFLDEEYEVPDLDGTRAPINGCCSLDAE
# Procedure, shortened: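 PDE2A (NM002599) activated with 1 µM cGMP; substrate 0.5 µM [3H]cAMP; scintillation proximity read-out at varied inhibitor concentrations with fixed enzyme amount; IC50 from two-parameter Hill model.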
# [10] = target: cGMP-specific 3',5'-cyclic phosphodiesterase (Homo sapiens, UniProt O76074); experiment: Inhibition of human PDE5A using [3H]cAMP as substrate after 30 mins by scintillation proximity assay
# Homo sapiens = species on record: Homo sapiens; experiment: Selectivity factor, ratio of IC50 for human recombinant PDE2A to IC50 for human recombinant PDE10A1
# [11] = target: 3',5'-cyclic-AMP phosphodiesterase 4A (Homo sapiens, UniProt P27815); experiment: Inhibition of human PDE4A using [3H]cAMP as substrate after 30 mins by scintillation proximity assay
# Chain of 3',5'-cyclic-AMP phosphodiesterase 4A (P27815 whole entry): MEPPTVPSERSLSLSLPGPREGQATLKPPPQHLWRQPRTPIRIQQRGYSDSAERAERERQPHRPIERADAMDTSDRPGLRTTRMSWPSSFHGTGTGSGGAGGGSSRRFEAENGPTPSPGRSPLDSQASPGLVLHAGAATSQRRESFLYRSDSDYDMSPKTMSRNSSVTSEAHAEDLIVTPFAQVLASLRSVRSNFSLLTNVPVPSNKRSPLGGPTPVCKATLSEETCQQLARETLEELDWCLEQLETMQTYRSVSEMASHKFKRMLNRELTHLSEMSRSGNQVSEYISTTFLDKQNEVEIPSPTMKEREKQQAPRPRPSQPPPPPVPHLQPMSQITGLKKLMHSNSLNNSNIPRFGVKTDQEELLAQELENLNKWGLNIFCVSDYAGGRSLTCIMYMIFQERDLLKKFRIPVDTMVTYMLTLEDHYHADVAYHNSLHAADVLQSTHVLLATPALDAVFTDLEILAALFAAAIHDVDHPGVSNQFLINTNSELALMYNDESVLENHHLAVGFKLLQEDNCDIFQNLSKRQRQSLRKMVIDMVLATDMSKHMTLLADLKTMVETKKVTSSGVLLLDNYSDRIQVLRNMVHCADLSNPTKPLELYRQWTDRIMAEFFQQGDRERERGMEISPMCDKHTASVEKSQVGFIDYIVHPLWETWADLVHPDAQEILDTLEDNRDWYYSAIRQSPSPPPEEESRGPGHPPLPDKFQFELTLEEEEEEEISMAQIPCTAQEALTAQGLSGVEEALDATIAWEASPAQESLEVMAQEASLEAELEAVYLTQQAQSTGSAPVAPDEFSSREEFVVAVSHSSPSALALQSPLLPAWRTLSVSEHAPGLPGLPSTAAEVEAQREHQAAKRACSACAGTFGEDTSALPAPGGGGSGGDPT
# Chain of cGMP-inhibited 3',5'-cyclic phosphodiesterase 3A (Q14432 whole entry): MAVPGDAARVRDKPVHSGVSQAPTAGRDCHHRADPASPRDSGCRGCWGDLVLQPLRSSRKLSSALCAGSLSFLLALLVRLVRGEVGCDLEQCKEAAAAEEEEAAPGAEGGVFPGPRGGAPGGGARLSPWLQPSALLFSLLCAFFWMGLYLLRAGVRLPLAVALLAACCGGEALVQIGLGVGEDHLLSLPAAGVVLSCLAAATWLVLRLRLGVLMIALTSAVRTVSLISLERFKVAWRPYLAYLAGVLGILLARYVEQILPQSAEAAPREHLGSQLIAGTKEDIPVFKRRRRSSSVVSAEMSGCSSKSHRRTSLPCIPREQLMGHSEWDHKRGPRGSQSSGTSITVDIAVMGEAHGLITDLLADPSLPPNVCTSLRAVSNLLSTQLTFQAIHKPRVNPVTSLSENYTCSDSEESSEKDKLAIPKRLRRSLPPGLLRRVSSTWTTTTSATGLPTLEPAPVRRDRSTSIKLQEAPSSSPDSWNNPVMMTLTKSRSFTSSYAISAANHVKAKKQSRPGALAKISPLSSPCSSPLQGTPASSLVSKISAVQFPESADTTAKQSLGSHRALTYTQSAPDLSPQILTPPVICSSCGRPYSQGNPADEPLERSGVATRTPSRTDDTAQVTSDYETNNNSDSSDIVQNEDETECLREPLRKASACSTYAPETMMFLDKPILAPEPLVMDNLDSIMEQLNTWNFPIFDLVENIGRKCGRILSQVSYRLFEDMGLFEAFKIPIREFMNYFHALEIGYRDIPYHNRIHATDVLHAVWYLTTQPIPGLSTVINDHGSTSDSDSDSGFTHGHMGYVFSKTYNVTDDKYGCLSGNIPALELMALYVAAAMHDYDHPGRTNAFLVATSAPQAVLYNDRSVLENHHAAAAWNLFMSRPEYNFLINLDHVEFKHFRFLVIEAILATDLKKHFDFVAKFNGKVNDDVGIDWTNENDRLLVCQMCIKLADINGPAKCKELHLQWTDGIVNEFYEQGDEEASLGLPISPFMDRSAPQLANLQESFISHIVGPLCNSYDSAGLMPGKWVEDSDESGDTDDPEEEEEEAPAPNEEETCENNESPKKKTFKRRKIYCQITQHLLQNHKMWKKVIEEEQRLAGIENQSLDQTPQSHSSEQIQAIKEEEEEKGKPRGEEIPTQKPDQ
SMILES,IC50 [1] [nM],IC50 [2] [nM],IC50 [3] [nM],IC50 [4] [nM],IC50 [5] [nM],IC50 [6] [nM],IC50 [7] [nM],IC50 [8] [nM],IC50 [9] [nM],IC50 [10] [nM],Ratio IC50 (Homo sapiens),IC50 [11] [nM]
COc1cc(-c2ccc(F)nc2)cc2c1nc(C)c1c(C)nc(Br)n12,–,–,–,–,–,10.3,–,–,> 1000,–,> 97,–
COc1cc(-c2cccnc2)cc2c1nc(C)c1c(C)nc(-c3cccnc3F)n12,> 1000,177,> 1000,> 1000,> 1000,0.037,457,> 1000,3.49,91.6,94,< 1000
COc1cc(C#N)cc2c1nc(C)c1c(C)nc(-c3ccc(F)nc3)n12,–,–,–,–,–,20.4,–,–,> 1000,–,> 49,–
COc1cc(-c2ccc(F)nc2)cc2c1nc(C)c1c(C)nc(-c3cccnc3)n12,> 1000,631,> 1000,> 1000,> 1000,0.33,286,> 1000,29.2,279,88,> 1000
COc1cc(-c2cccnc2)cc2c1nc(C)c1c(C)nc(-c3ccnc(F)c3)n12,–,–,–,–,–,0.46,–,–,46.8,–,102,–
COc1cc(C#N)cc2c1nc(C)c1c(C)nc(-c3cccnc3F)n12,–,–,–,–,–,1.69,–,–,98.6,–,58,–
COc1cc(-c2cccnc2F)cc2c1nc(C)c1c(C)nc(-c3cccnc3F)n12,–,–,–,–,–,0.048,–,–,2.06,–,43,–
COc1cc2ncnc(N3CC[C@@H](Oc4cnc5ccccc5n4)C3)c2cc1OC,–,–,–,–,–,16,–,–,–,–,–,–

# More lines, in order of falling IC50 [6], values ahead:
IC50 [1] [nM],IC50 [2] [nM],IC50 [3] [nM],IC50 [4] [nM],IC50 [5] [nM],IC50 [6] [nM],IC50 [7] [nM],IC50 [8] [nM],IC50 [9] [nM],IC50 [10] [nM],Ratio IC50 (Homo sapiens),IC50 [11] [nM],SMILES
–,–,–,–,–,26.3,–,–,> 1000,–,> 38,–,COc1cc(-c2ccc(F)nc2)cc2c1nc(C)c1c(C)ncn12
> 1000,> 1000,> 1000,> 1000,> 1000,3.3,> 1000,> 1000,395,> 1000,120,> 1000,COc1cc(-c2ccc(F)nc2)cc2c1nc(C)c1c(C)nc(-c3ccc(F)nc3)n12
–,–,–,–,–,3.18,–,–,> 1000,–,> 312,–,COc1cc(Br)cc2c1nc(C)c1c(C)nc(-c3ccnc(F)c3)n12
> 1000,> 1000,> 1000,> 1000,> 1000,2.95,> 1000,> 1000,> 1000,> 1000,> 339,> 1000,COc1cc(Br)cc2c1nc(C)c1c(C)nc(-c3ccc(F)nc3)n12
–,–,–,–,–,1.57,–,–,481,–,306,–,COc1cc(-c2ccnc(F)c2)cc2c1nc(C)c1c(C)nc(-c3ccnc(F)c3)n12
> 1000,585,< 1000,> 1000,> 1000,0.99,413,> 1000,162,195,164,> 1000,COc1cc(-c2ccncc2)cc2c1nc(C)c1c(C)nc(-c3ccc(F)nc3)n12
> 1000,559,> 1000,> 1000,> 1000,0.87,395,> 1000,78.6,228,90,> 1000,COc1cc(-c2cccnc2)cc2c1nc(C)c1c(C)nc(-c3ccc(F)nc3)n12
> 1000,> 1000,> 1000,> 1000,> 1000,0.41,> 1000,> 1000,65.7,201,160,841,COc1cc(-c2ccc(F)nc2)cc2c1nc(C)c1c(C)nc(-c3ccncc3)n12
> 1000,432,> 1000,> 1000,> 1000,0.12,494,> 1000,23.9,606,199,> 1000,COc1cc(Br)cc2c1nc(C)c1c(C)nc(-c3cccnc3F)n12
> 1000,425,> 1000,> 1000,> 1000,0.11,286,> 1000,10.9,232,99,1000,COc1cc(-c2cccnc2)cc2c1nc(C)c1c(C)nc(-c3cccnc3)n12
